Activity calls are given as the source filed them. The rule behind the calls is not given here.
How the values were obtained:
Fusarium oxysporum [1] = assay: Antimicrobial activity against Fusarium oxysporum at 1000 ppm; format: functional; conditions: read-out: IZ
Method in brief: (§1)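 Compound applied at 1000 ppm in DMSO to each bacterial, fungal or oomycete test organism; activity read as the diameter of the growth-inhibition zone in mm.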

Botrytis cinerea [2] = assay: Antimicrobial activity against Botrytis cinerea at 100 ppm; format: functional; conditions: read-out: IZ
Saccharomyces cerevisiae [3] = assay: Antimicrobial activity against Saccharomyces cerevisiae at 100 ppm; format: functional, organism-based
Pseudomonas aeruginosa = assay: Antimicrobial activity against Pseudomonas aeruginosa at 1000 ppm; format: functional, organism-based; method in brief: as §1
Rhizoctonia solani [4] = assay: Antimicrobial activity against Rhizoctonia solani at 100 ppm; format: functional; conditions: read-out: IZ
Bacillus subtilis [5] = assay: Antimicrobial activity against Bacillus subtilis at 1000 ppm; format: functional; conditions: read-out: IZ; method in brief: as §1
Rhizoctonia solani [6] = assay: Antimicrobial activity against Rhizoctonia solani at 10 ppm; format: functional; conditions: read-out: IZ
Globisporangium ultimum = assay: Antimicrobial activity against Pythium ultimum at 1000 ppm; format: functional, organism-based; method in brief: as §1
Botrytis cinerea [7] = assay: Antimicrobial activity against Botrytis cinerea at 1000 ppm; format: functional; conditions: read-out: IZ; method in brief: as §1
Fusarium oxysporum [8] = assay: Antimicrobial activity against Fusarium oxysporum at 100 ppm; format: functional, organism-based
Aspergillus niger = assay: Antimicrobial activity against Aspergillus niger at 1000 ppm; format: functional, organism-based; method in brief: as §1
Botrytis cinerea [9] = assay: Antimicrobial activity against Botrytis cinerea at 10 ppm; format: functional; conditions: read-out: IZ
Rhizoctonia solani [10] = assay: Antimicrobial activity against Rhizoctonia solani at 1000 ppm; format: functional; conditions: read-out: IZ; method in brief: as §1
Bacillus subtilis [11] = assay: Antimicrobial activity against Bacillus subtilis at 100 ppm; format: functional, organism-based
Saccharomyces cerevisiae [12] = assay: Antimicrobial activity against Saccharomyces cerevisiae at 1000 ppm; format: functional; conditions: read-out: IZ; method in brief: as §1

CC(C)=CC[C@@]12CCN(C)[C@@H]1Nc1cc(Br)ccc12 (relative stereo) [FLUSTRAMINE E]
zone of inhibition at 1000 ppm (Fusarium oxysporum [1]): 10 mm
zone of inhibition at 100 ppm (Botrytis cinerea [2]): 25 mm
Activity (Saccharomyces cerevisiae [3]): inactive
Activity (Pseudomonas aeruginosa): inactive
zone of inhibition at 100 ppm (Rhizoctonia solani [4]): 9 mm
zone of inhibition at 1000 ppm (Bacillus subtilis [5]): 12 mm
zone of inhibition at 10 ppm (Rhizoctonia solani [6]): 9 mm
Activity (Globisporangium ultimum): inactive
zone of inhibition at 1000 ppm (Botrytis cinerea [7]): 27 mm
Activity (Fusarium oxysporum [8]): inactive
Activity (Aspergillus niger): inactive
zone of inhibition at 10 ppm (Botrytis cinerea [9]): 21 mm
zone of inhibition at 1000 ppm (Rhizoctonia solani [10]): 10 mm
Activity (Bacillus subtilis [11]): inactive
zone of inhibition at 1000 ppm (Saccharomyces cerevisiae [12]): 14 mm

From ChEMBL document CHEMBL1148046, “Marine alkaloids, 15. Two alkaloids, flustramine E and debromoflustramine B, from the marine bryozoan Flustra foliacea” (1994)
